Experimental data as given in ChEMBL document CHEMBL1151428, “Capability of 11 antipneumococcal antibiotics to select for resistance by multistep and single-step methodologies” (2007).

What was measured:
Type in all cases: functional
Streptococcus pneumoniae [1] = assay: Antimicrobial activity against drug-resistant Streptococcus pneumoniae isolate 3009 after 21 passages with gemifloxacin measured after 10 antibiotic-free subculture by multi-step resistance selection technique
Procedure, shortened: (§1)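 Mutants selected by daily broth passage in subinhibitory drug in cation-adjusted Mueller-Hinton broth with 5% lysed horse blood. Stability was tested by 10 daily passages on blood agar without antibiotic, then macrodilution MIC.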

Streptococcus pneumoniae [2] = assay: Antimicrobial activity against drug-resistant Streptococcus pneumoniae isolate 2527 after 50 passages by multi-step resistance selection technique
Procedure, shortened: (§2)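 Daily serial passage in subinhibitory drug levels in 1 ml cation-adjusted Mueller-Hinton broth with 5% lysed horse blood; fresh broth for tigecycline. Each day, 10 μl were taken from the tube one to two dilutions below the MIC whose turbidity matched the growth control, and used to set the next MIC. […] MIC by macrodilution.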

Streptococcus pneumoniae [3] = assay: Antimicrobial activity against drug-resistant Streptococcus pneumoniae isolate 1076 after 35 passages by multi-step resistance selection technique; procedure, shortened: as §2
Streptococcus pneumoniae [4] = assay: Antimicrobial activity against drug-resistant Streptococcus pneumoniae isolate 1076 after 14 passages with Telithromycin measured after 10 antibiotic-free subculture by multi-step resistance selection technique; procedure, shortened: as §1
Streptococcus pneumoniae [5] = assay: Antimicrobial activity against drug-resistant Streptococcus pneumoniae isolate 3009 after 19 passages by multi-step resistance selection technique; procedure, shortened: as §2
Streptococcus pneumoniae [6] = assay: Antimicrobial activity against drug-resistant Streptococcus pneumoniae isolate 3243 after 20 passages by multi-step resistance selection technique; procedure, shortened: as §2
Streptococcus pneumoniae [7] = assay: Antimicrobial activity against drug-resistant Streptococcus pneumoniae isolate 2527 by NCCLS M7-A7 method
Streptococcus pneumoniae [8] = assay: Antimicrobial activity against drug-resistant Streptococcus pneumoniae isolate 1076 by NCCLS M7-A7 method
Streptococcus pneumoniae [9] = assay: Antimicrobial activity against drug-resistant Streptococcus pneumoniae isolate 3676 after 50 passages by multi-step resistance selection technique
Procedure, shortened: (§3)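 Daily serial passage in broth at subinhibitory drug levels: 1 ml cation-adjusted Mueller-Hinton broth with 5% lysed horse blood; fresh broth for tigecycline. Each day 10 μl inoculum taken from the tube one to two dilutions below MIC matching growth-control turbidity, used to set next MIC. Continued until ≥8-fold MIC rise, minimum 14, maximum 50 passages; MIC read by macrodilution.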

Streptococcus pneumoniae [10] = assay: Antimicrobial activity against drug-resistant Streptococcus pneumoniae isolate 2527 after 14 passages with gemifloxacin measured after 10 antibiotic-free subculture by multi-step resistance selection technique; procedure, shortened: as §1
Streptococcus pneumoniae [11] = assay: Antimicrobial activity against drug-resistant Streptococcus pneumoniae isolate 3665 after 38 passages with moxifloxacin measured after 10 antibiotic-free subculture by multi-step resistance selection technique
Streptococcus pneumoniae [12] = assay: Antimicrobial activity against drug-resistant Streptococcus pneumoniae isolate 3676 after 50 passages with moxifloxacin measured after 10 antibiotic-free subculture by multi-step resistance selection technique
Streptococcus pneumoniae [13] = assay: Antimicrobial activity against drug-resistant Streptococcus pneumoniae isolate 3665 after 38 passages by multi-step resistance selection technique; procedure, shortened: as §3
Streptococcus pneumoniae [14] = assay: Antimicrobial activity against drug-resistant Streptococcus pneumoniae isolate 1635 after 14 passages with azithromycin measured after 10 antibiotic-free subculture by multi-step resistance selection technique; procedure, shortened: as §1
Streptococcus pneumoniae [15] = assay: Antimicrobial activity against drug-resistant Streptococcus pneumoniae isolate 1077 after 49 passages with clindamycin measured after 10 antibiotic-free subculture by multi-step resistance selection technique
Streptococcus pneumoniae [16] = assay: Antimicrobial activity against drug-resistant Streptococcus pneumoniae isolate 3665 after 50 passages by multi-step resistance selection technique; procedure, shortened: as §3
Streptococcus pneumoniae [17] = assay: Antimicrobial activity against drug-resistant Streptococcus pneumoniae isolate 3009 by NCCLS M7-A7 method
Streptococcus pneumoniae [18] = assay: Antimicrobial activity against drug-resistant Streptococcus pneumoniae isolate 1635 after 14 passages with clindamycin measured after 10 antibiotic-free subculture by multi-step resistance selection technique
Streptococcus pneumoniae [19] = assay: Antimicrobial activity against drug-resistant Streptococcus pneumoniae isolate 3274 after 48 passages with Telithromycin measured after 10 antibiotic-free subculture by multi-step resistance selection technique; procedure, shortened: as §1
Streptococcus pneumoniae [20] = assay: Antimicrobial activity against drug-resistant Streptococcus pneumoniae isolate 1635 after 14 passages by multi-step resistance selection technique; procedure, shortened: as §2
Streptococcus pneumoniae [21] = assay: Antimicrobial activity against drug-resistant Streptococcus pneumoniae isolate 3413 after 30 passages with Telithromycin measured after 10 antibiotic-free subculture by multi-step resistance selection technique; procedure, shortened: as §1
Streptococcus pneumoniae [22] = assay: Antimicrobial activity against drug-resistant Streptococcus pneumoniae isolate 1077 after 29 passages with azithromycin measured after 10 antibiotic-free subculture by multi-step resistance selection technique; procedure, shortened: as §1
Streptococcus pneumoniae [23] = assay: Antimicrobial activity against drug-resistant Streptococcus pneumoniae isolate 3665 by NCCLS M7-A7 method
Streptococcus pneumoniae [24] = assay: Antimicrobial activity against drug-resistant Streptococcus pneumoniae isolate 1635 after 49 passages with clarithromycin measured after 10 antibiotic-free subculture by multi-step resistance selection technique
Streptococcus pneumoniae [25] = assay: Antimicrobial activity against drug-resistant Streptococcus pneumoniae isolate 3274 by NCCLS M7-A7 method
Streptococcus pneumoniae [26] = assay: Antimicrobial activity against drug-resistant Streptococcus pneumoniae isolate 3009 after 25 passages with clarithromycin measured after 10 antibiotic-free subculture by multi-step resistance selection technique
Streptococcus pneumoniae [27] = assay: Antimicrobial activity against drug-resistant Streptococcus pneumoniae isolate 3274 after 50 passages by multi-step resistance selection technique
Procedure, shortened: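 Daily serial passage in subinhibitory drug levels in 1 ml cation-adjusted Mueller-Hinton broth with 5% lysed horse blood; fresh broth for tigecycline. Each day, 10 μl were taken from the tube one to two dilutions below the MIC whose turbidity matched the growth control, and used to set the next MIC. MIC by macrodilution.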

Streptococcus pneumoniae [28] = assay: Antimicrobial activity against drug-resistant Streptococcus pneumoniae isolate 3665 after 14 passages with Telithromycin measured after 10 antibiotic-free subculture by multi-step resistance selection technique
Streptococcus pneumoniae [29] = assay: Antimicrobial activity against drug-resistant Streptococcus pneumoniae isolate 1077 by NCCLS M7-A7 method
Streptococcus pneumoniae [30] = assay: Antimicrobial activity against drug-resistant Streptococcus pneumoniae isolate 24 after 50 passages with moxifloxacin measured after 10 antibiotic-free subculture by multi-step resistance selection technique; procedure, shortened: as §1
Streptococcus pneumoniae [31] = assay: Antimicrobial activity against drug-resistant Streptococcus pneumoniae isolate 3676 by NCCLS M7-A7 method
Streptococcus pneumoniae [32] = assay: Antimicrobial activity against drug-resistant Streptococcus pneumoniae isolate 1077 after 15 passages with Telithromycin measured after 10 antibiotic-free subculture by multi-step resistance selection technique; procedure, shortened: as §1
Streptococcus pneumoniae [33] = assay: Antimicrobial activity against drug-resistant Streptococcus pneumoniae isolate 3243 by NCCLS M7-A7 method
Streptococcus pneumoniae [34] = assay: Antimicrobial activity against drug-resistant Streptococcus pneumoniae isolate 3413 by NCCLS M7-A7 method
Streptococcus pneumoniae [35] = assay: Antimicrobial activity against drug-resistant Streptococcus pneumoniae isolate 37 after 14 passages with Telithromycin measured after 10 antibiotic-free subculture by multi-step resistance selection technique
Streptococcus pneumoniae [36] = assay: Antimicrobial activity against drug-resistant Streptococcus pneumoniae isolate 3243 after 33 passages by multi-step resistance selection technique; procedure, shortened: as §2
Streptococcus pneumoniae [37] = assay: Antimicrobial activity against drug-resistant Streptococcus pneumoniae isolate 3676 after 44 passages with clarithromycin measured after 10 antibiotic-free subculture by multi-step resistance selection technique
Streptococcus pneumoniae [38] = assay: Antimicrobial activity against drug-resistant Streptococcus pneumoniae isolate 3243 after 33 passages with azithromycin measured after 10 antibiotic-free subculture by multi-step resistance selection technique; procedure, shortened: as §1
Streptococcus pneumoniae [39] = assay: Antimicrobial activity against drug-resistant Streptococcus pneumoniae isolate 3009 after 19 passages with moxifloxacin measured after 10 antibiotic-free subculture by multi-step resistance selection technique; procedure, shortened: as §1
Streptococcus pneumoniae [40] = assay: Antimicrobial activity against drug-resistant Streptococcus pneumoniae isolate 1635 by NCCLS M7-A7 method
Streptococcus pneumoniae [41] = assay: Antimicrobial activity against drug-resistant Streptococcus pneumoniae isolate 2527 after 20 passages by multi-step resistance selection technique
Streptococcus pneumoniae [42] = assay: Antimicrobial activity against drug-resistant Streptococcus pneumoniae isolate 3243 after 20 passages with moxifloxacin measured after 10 antibiotic-free subculture by multi-step resistance selection technique; procedure, shortened: as §1
Streptococcus pneumoniae [43] = assay: Antimicrobial activity against drug-resistant Streptococcus pneumoniae isolate 3009 after 18 passages with levofloxacin measured after 10 antibiotic-free subculture by multi-step resistance selection technique; procedure, shortened: as §1
Streptococcus pneumoniae [44] = assay: Antimicrobial activity against drug-resistant Streptococcus pneumoniae isolate 1077 after 29 passages by multi-step resistance selection technique; procedure, shortened: as §2
Streptococcus pneumoniae [45] = assay: Antimicrobial activity against drug-resistant Streptococcus pneumoniae isolate 2527 after 20 passages with azithromycin measured after 10 antibiotic-free subculture by multi-step resistance selection technique; procedure, shortened: as §1
Streptococcus pneumoniae [46] = assay: Antimicrobial activity against drug-resistant Streptococcus pneumoniae isolate 3676 after 14 passages with Telithromycin measured after 10 antibiotic-free subculture by multi-step resistance selection technique
Streptococcus pneumoniae [47] = assay: Antimicrobial activity against drug-resistant Streptococcus pneumoniae isolate 3665 after 26 passages with clarithromycin measured after 10 antibiotic-free subculture by multi-step resistance selection technique
Streptococcus pneumoniae [48] = assay: Antimicrobial activity against drug-resistant Streptococcus pneumoniae isolate 1076 after 35 passages with moxifloxacin measured after 10 antibiotic-free subculture by multi-step resistance selection technique; procedure, shortened: as §1
Streptococcus pneumoniae [49] = assay: Antimicrobial activity against drug-resistant Streptococcus pneumoniae isolate 3243 after 41 passages with clarithromycin measured after 10 antibiotic-free subculture by multi-step resistance selection technique
Streptococcus pneumoniae [50] = assay: Antimicrobial activity against drug-resistant Streptococcus pneumoniae isolate 24 after 14 passages with Telithromycin measured after 10 antibiotic-free subculture by multi-step resistance selection technique; procedure, shortened: as §1
Streptococcus pneumoniae [51] = assay: Antimicrobial activity against drug-resistant Streptococcus pneumoniae isolate 3243 after 29 passages with Telithromycin measured after 10 antibiotic-free subculture by multi-step resistance selection technique; procedure, shortened: as §1
Streptococcus pneumoniae [52] = assay: Antimicrobial activity against drug-resistant Streptococcus pneumoniae isolate 37 by NCCLS M7-A7 method
Streptococcus pneumoniae [53] = assay: Antimicrobial activity against drug-resistant Streptococcus pneumoniae isolate 24 by NCCLS M7-A7 method

Measured: MIC

COc1c(N2C[C@@H]3CCCN[C@@H]3C2)c(F)cc2c(=O)c(C(=O)O)cn(C3CC3)c12 [MOXIFLOXACIN]
1 µg/mL: Streptococcus pneumoniae [4] | Streptococcus pneumoniae [6] | Streptococcus pneumoniae [8] | Streptococcus pneumoniae [11] | Streptococcus pneumoniae [13]
2 µg/mL: Streptococcus pneumoniae [1] | Streptococcus pneumoniae [5] | Streptococcus pneumoniae [7]
8 µg/mL: Streptococcus pneumoniae [2] | Streptococcus pneumoniae [3] | Streptococcus pneumoniae [9] | Streptococcus pneumoniae [10] | Streptococcus pneumoniae [12]

CC[C@H]1OC(=O)[C@H](C)[C@@H](O[C@H]2C[C@@](C)(OC)[C@@H](O)[C@H](C)O2)[C@H](C)[C@@H](O[C@@H]2O[C@H](C)C[C@H](N(C)C)[C@H]2O)[C@](C)(O)C[C@@H](C)CN(C)[C@H](C)[C@@H](O)[C@]1(C)O [AZITHROMYCIN]
0.008 µg/mL: Streptococcus pneumoniae [25] | Streptococcus pneumoniae [27]
1 µg/mL: Streptococcus pneumoniae [19] | Streptococcus pneumoniae [49]
8 µg/mL: Streptococcus pneumoniae [23] | Streptococcus pneumoniae [47] | Streptococcus pneumoniae [9] | Streptococcus pneumoniae [11]
0.5 µg/mL: Streptococcus pneumoniae [38]
2 µg/mL: Streptococcus pneumoniae [40] | Streptococcus pneumoniae [46]
0.03 µg/mL: Streptococcus pneumoniae [29] | Streptococcus pneumoniae [33] | Streptococcus pneumoniae [10]
0.25 µg/mL: Streptococcus pneumoniae [36]
16 µg/mL: Streptococcus pneumoniae [16] | Streptococcus pneumoniae [37]
0.016 µg/mL: Streptococcus pneumoniae [7] | Streptococcus pneumoniae [42]
4 µg/mL: Streptococcus pneumoniae [18] | Streptococcus pneumoniae [28] | Streptococcus pneumoniae [31] | Streptococcus pneumoniae [41] | Streptococcus pneumoniae [45] | Streptococcus pneumoniae [12]
not listed: Streptococcus pneumoniae [2] | Streptococcus pneumoniae [3] | Streptococcus pneumoniae [5] | Streptococcus pneumoniae [6] | Streptococcus pneumoniae [13]
> 64 µg/mL: all other assays above
